Compound activity: PubChem, several laboratories
GPR7 antagonist = antagonists of human GPR7 (neuropeptides B/W receptor 1). GPR7-expressing cells, fluorescence antagonist assay. inhibition, % at 4.4 µM. hit rate 1.1% among 290,000. AID 1861; in the data active = inhibition above about 16%, passing the limit was not always enough;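 also: cells stimulated with the agonist NPW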
Target sequence (P48145 whole entry, looked up): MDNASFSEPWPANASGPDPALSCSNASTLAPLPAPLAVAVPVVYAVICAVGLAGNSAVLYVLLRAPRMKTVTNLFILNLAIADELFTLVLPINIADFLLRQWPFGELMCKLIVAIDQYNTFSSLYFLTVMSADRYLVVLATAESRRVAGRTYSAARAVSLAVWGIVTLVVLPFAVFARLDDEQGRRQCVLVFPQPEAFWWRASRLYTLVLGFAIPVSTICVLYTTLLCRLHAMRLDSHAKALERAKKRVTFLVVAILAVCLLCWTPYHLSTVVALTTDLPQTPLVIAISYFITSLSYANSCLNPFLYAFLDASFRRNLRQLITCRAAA
DNA FID counter-1 = counter-screen for HCV NS3 helicase inhibitors: DNA intercalator displacement; DNA fluorescent intercalator displacement, fluorescence; inhibition, % at 7.9 µM; hit rate 0.17% among 290,000; AID 1845;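 also: higher means more ethidium bromide displaced from hairpin DNA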
NS3 helicase inh = HCV NS3 helicase inhibition; NS3 helicase DNA unwinding, Cy5 molecular beacon fluorescence; inhibition, % at 10.9 µM; hit rate 0.56% among 290,000; AID 1800;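 active = inhibition above the mean of all tested compounds plus 3 SD, set per campaign, cut at about 35% in these data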
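System: HCV NS3 helicase fragment; control set: DMSO and thioflavine S; technique: Cy5 fluorescence at 0 and 60 min, beacon hairpin quenching; reagent: beacon DNA duplex substrate plus ATP; replicates: singlicate; schedule: 1 h reaction at 25 °C, ATP-initiated; medium: MOPS buffer pH 6.5 with MgCl2, DTT, Tween20, BSA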
pCIP destab = lowers stability of the mouse p/CIP coactivator protein. Q05BA5. F442A p/CIP-EGFP cells, EGFP fluorescence, 16 h. decrease of EGFP signal, % at 10 µM. hit rate 0.01% among 290,000;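 active = EGFP signal decrease of at least 30% at 10 µM or well 3 SD below plate mean, unless failing retest; inactive = the rest, including hits failing retest or dose response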
core dimer inh = HCV core protein dimerization inhibition. TR-FRET GST/Flag-core106 dimerization, 1536-well. inhibition, % at 5 µM. hit rate 0.33% among 300,000. AID 1899;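 active = inhibition above the mean of all tested compounds plus 3 SD, set per screening campaign, cut at about 45% in these data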
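Assay system: GST-tagged and Flag-tagged HCV core protein residues 1-106 / Times: compound-protein-antibody incubation 4 h at 22.5 °C / Signal: time-resolved FRET, ex 340 nm, em 617 and 671 nm / Evaluation: % inhibition based on acceptor/donor emission ratio / Benchmarks: wells lacking GST-core106 and wells with excess unlabelled core106 / Repeats: singlicate, one well per compound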
NS3 helicase cf = confirmation of Hepatitis C virus NS3 helicase inhibitors. hit rate 31% among 1,600. shares compounds with NS3 helicase inh. inhibition, % at 10.9 µM. AID 1943. NS3 helicase DNA unwinding, Cy5 molecular beacon fluorescence;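 active = inhibition above the mean of all tested compounds plus 3 SD, cutoff set per campaign, cut at about 36% in these data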
DNA FID counter-2 = counter-screen for HCV NS3 helicase inhibitors: DNA intercalator displacement; DNA fluorescent intercalator displacement, fluorescence; hit rate 4% among 1,600; inhibition, % at 7.9 µM; AID 1945; shares compounds with NS3 helicase inh;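 also: higher means more displacement of ethidium bromide from the DNA hairpin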
FID counter DR = DNA intercalator displacement in dose response; shares compounds with NS3 helicase inh; fluorescent intercalator displacement from DNA, fluorescence; IC50, µM; 120 tested, under 10 active; call rule not given here
Each line names hits and unclear results; the compound was inactive in the other large screens (follow-up assays come after a bar, where shown). Shown are actives, neighbours in structure and some others; about 1.9% of the full set was active somewhere. Rule as the data show it, unless noted: active = inhibition above about 37%; inactive = the rest.

CC(C)[C@H](NC(=O)c1nn(Cc2ccccc2)c(=O)c2ccccc12)C(=O)O	none
CCOC(=O)c1ccc(Nc2ncnc3nc[nH]c23)cc1	none
CC1CCC(C(C)C)C(OC(=O)COC(=O)c2cccn2C)C1 (configuration not stated)	none
Cc1ccccc1C(=O)N1CCN(c2ccc(NC(=O)c3ccc4c(c3)OCCO4)cc2)CC1	none
CC(=O)Nc1cccc(C(=O)/C=C/c2ccc(F)cc2)c1	none
Cc1onc(-c2ccccc2)c1C(=O)N/N=C/c1cccc(O)c1	none
CCOc1ccc(S(=O)(=O)N/N=C(\C)C2CCCCC2)cc1	NS3 helicase inh 43 | NS3 helicase cf inactive | DNA FID counter-2 inactive
O=C(COc1ccccc1)Nc1nnc(-c2ccc(F)cc2)o1	NS3 helicase inh 60 | NS3 helicase cf inactive | DNA FID counter-2 inactive
CCOC(=O)C1CCN(C(=O)c2cc(S(=O)(=O)N3CCCCCC3)ccc2OC)CC1	none (no result: GPR7 antagonist, DNA FID counter-1, NS3 helicase inh, pCIP destab)
O=C(O)c1cccc(S(=O)(=O)N2CCCC(c3nc4c(nnn4Cc4ccc(F)cc4)c(=O)[nH]3)C2)c1 (configuration not stated)	NS3 helicase inh 40 | NS3 helicase cf inactive | DNA FID counter-2 inactive
Cc1ccc(-c2cc(-c3ccco3)c(C#N)c(=O)[nH]2)cc1	NS3 helicase inh 42 | NS3 helicase cf inactive | DNA FID counter-2 inactive
Nc1ccc(Cl)c[n+]1Cc1cccc2cccnc12	none
O=C(NC(=S)NNC(=O)c1ccccc1O)c1ccc([N+](=O)[O-])cc1	NS3 helicase inh 36 | NS3 helicase cf inactive | DNA FID counter-2 inactive
O=C1NC(=O)/C(=C\c2ccccc2Oc2ccc(F)c(F)c2)S1	NS3 helicase inh 55 | NS3 helicase cf inactive | DNA FID counter-2 inactive
COc1cc(OC)c2c(O)c3c(c(-c4c5c(c(O)c6c(OC)cc(OC)cc46)CO[C@@H](C)[C@H]5O)c2c1)[C@H](O)[C@H](C)OC3	NS3 helicase inh 36, core dimer inh 54 | NS3 helicase cf 69 | DNA FID counter-2 inactive
O=C(N/N=C/c1ccc([N+](=O)[O-])o1)c1cc(-c2cccc(Br)c2)nc2ccccc12	NS3 helicase inh 41, core dimer inh 71 | NS3 helicase cf 38 | DNA FID counter-2 inactive
O=C1C(=O)N(Cc2ccco2)C(c2cccc(Cl)c2)/C1=C(\O)c1ccc2c(c1)OCCO2 (configuration not stated)	NS3 helicase inh 47 | NS3 helicase cf 83 | DNA FID counter-2 inactive | FID counter DR inactive
O=C(COc1ccccc1)N/N=C/c1ccc([N+](=O)[O-])o1	NS3 helicase inh 41 | NS3 helicase cf inactive | DNA FID counter-2 inactive
CCCc1cc(=O)oc2cc(C)cc(OC(C)C(=O)NCC3CCC(C(=O)O)CC3)c12 (configuration not stated)	NS3 helicase inh 38.2 | NS3 helicase cf inactive | DNA FID counter-2 inactive
O=C(NC(=S)NC1CCSC1=O)c1ccc([N+](=O)[O-])cc1 (configuration not stated)	NS3 helicase inh 43 | NS3 helicase cf inactive | DNA FID counter-2 inactive
O=S(=O)(O)c1nc2ccccc2n1Cc1cccc2ccccc12	NS3 helicase inh 43.3 | NS3 helicase cf 61.9 | DNA FID counter-2 inactive
O=C(/C=C/c1ccco1)N(Cc1ccc(Cl)cc1)C1CCS(=O)(=O)C1 (configuration not stated)	NS3 helicase inh 42 | NS3 helicase cf inactive | DNA FID counter-2 inactive
O=C(OCC(=O)c1ccc(Cl)s1)c1ccccn1	none
COc1ccc(CC(=O)Nc2cc(=O)n(C)c(=O)n2C)cc1	NS3 helicase inh 56 | NS3 helicase cf inactive | DNA FID counter-2 inactive
Cc1ccc(CNC(=O)CS(=O)(=O)Cc2nc(-c3ccc(C)cc3)oc2C)cc1	NS3 helicase inh 41 | NS3 helicase cf inactive | DNA FID counter-2 inactive
COc1ccc(-c2csc3nc(C(C)(C)C)oc(=O)c23)cc1OC	none
COc1ccc2oc(=O)c(-c3nnc(NCc4ccco4)s3)cc2c1	NS3 helicase inh 37 | NS3 helicase cf inactive | DNA FID counter-2 inactive
Cc1ccc(OCCC(=O)N(CC(=O)Nc2ccccc2C(F)(F)F)Cc2ccco2)cc1	none (no result: GPR7 antagonist, DNA FID counter-1, NS3 helicase inh, pCIP destab)
CCCOc1ccc(C2C(C(=O)c3ccc(C)o3)=C(O)C(=O)N2Cc2ccco2)cc1 (configuration not stated)	NS3 helicase inh 71 | NS3 helicase cf 98 | DNA FID counter-2 inactive
N#Cc1c(N2C(=O)Nc3ccccc3N2O)sc2c1CCCCCC2	NS3 helicase inh 42 | NS3 helicase cf 54 | DNA FID counter-2 inactive
CCc1ccc(/C=C/C(=O)C2C(=O)c3ccccc3C2=O)cc1	NS3 helicase inh 37.8 | NS3 helicase cf inactive | DNA FID counter-2 inactive
NC(=S)N/N=C/c1ccc(C23CC4CC(CC(C4)C2)C3)cc1	NS3 helicase inh 55.5 | NS3 helicase cf 36.8 | DNA FID counter-2 inactive | FID counter DR inactive
O=C1CS/C(=N\N=C\c2ccco2)N1c1ccccc1	NS3 helicase inh 41 | NS3 helicase cf inactive | DNA FID counter-2 inactive
CSCCC(NC(=O)c1cncc(Br)c1)C(=O)O (configuration not stated)	NS3 helicase inh 40 | NS3 helicase cf inactive | DNA FID counter-2 inactive
CCOc1ccc(NC(=O)CSc2ncc(-c3ccc(F)cc3)n2Cc2ccco2)cc1	none
O=C(NC(=S)NC1CCSC1=O)c1cccc([N+](=O)[O-])c1 (configuration not stated)	none
CCOCCc1nn2c(=O)cc(CSCC(=O)Nc3ccccc3)nc2s1	none
O=C(O)c1ccc(N/N=C/c2ccc(C(F)(F)F)cc2)cc1	NS3 helicase inh 37 | NS3 helicase cf 56 | DNA FID counter-2 inactive
O=C(C1=C(O)C(=O)N(Cc2ccco2)C1c1cccc(Cl)c1)c1ccco1 (configuration not stated)	NS3 helicase inh 48 | NS3 helicase cf inactive | DNA FID counter-2 inactive
O=Cc1ccnc(-c2ccc(OC(=O)c3ccco3)cc2)n1	none
CC(C)c1ccc(/C=C/c2[nH]c(=O)[nH]c(=O)c2[N+](=O)[O-])cc1	NS3 helicase inh 56 | NS3 helicase cf 53 | DNA FID counter-2 inactive
CCc1ccc(NC(=O)Cc2ccc(OC)cc2)cc1	none
CCN(CC(=O)Nc1cccc(S(=O)(=O)N2CCOCC2)c1)Cc1ccccc1	none (no result: GPR7 antagonist, DNA FID counter-1, NS3 helicase inh, pCIP destab)
O=C(c1ccc(NS(=O)(=O)c2cccs2)cc1)N1CCOCC1	none
